Data as given in ChEMBL document CHEMBL5143652, “Quinazolinones as allosteric fourth-generation EGFR inhibitors for the treatment of NSCLC” (Bioorg Med Chem Lett, 2022).

Tests used:
BaF3 [1] = test: Antiproliferative activity against mouse BaF3 cells harboring EGFR L858R/T790M double mutant assessed as inhibition of cell growth; assay type: functional, cell-based
Procedure, shortened: (§1)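 Ba/F3 proliferation assay with the compound alone (single-agent readout, no cetuximab). Cellular IC50 is reported in μM.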

[2] = molecular target: Epidermal growth factor receptor (Homo sapiens, UniProt P00533, L858R/T790M); test: biochemical
BaF3 [3] = test: Antiproliferative activity against mouse BaF3 cells harboring EGFR L858R/T790M double mutant assessed as inhibition of cell growth in presence of cetuximab; assay type: functional, cell-based
Procedure, shortened: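 Ba/F3 proliferation assay, second readout: cells co-treated with cetuximab to prevent EGFR dimer formation. Cellular IC50 is reported in μM.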

[4] = Clearance in mouse at 3 mg/kg, iv; assay type: ADME, organism-based; details: in vivo
[5] = AUC (0 to 8 hrs) in mouse at 3 mg/kg, iv or 20 mg/kg, po; assay type: ADME, organism-based; design: dose 3 mg/kg, route iv; details: in vivo
[6] = Oral bioavailability in mouse at 20 mg/kg; assay type: ADME, organism-based; details: in vivo
[7] = Half life in mouse at 3 mg/kg, iv; assay type: ADME, organism-based; details: in vivo
[8] = Volume of distribution at steady state in mouse at 3 mg/kg, iv or 20 mg/kg, po; assay type: ADME, organism-based; details: in vivo, read-out: Vdss
BaF3 [9] = test: Antiproliferative activity against mouse BaF3 cells harboring EGFR L858R/T790M/C797S triple mutant assessed as inhibition of cell growth; assay type: functional, cell-based; procedure, shortened: as §1

Epidermal growth factor receptor, sequence (P00533 25-1210 T790M/L858R limits assumed): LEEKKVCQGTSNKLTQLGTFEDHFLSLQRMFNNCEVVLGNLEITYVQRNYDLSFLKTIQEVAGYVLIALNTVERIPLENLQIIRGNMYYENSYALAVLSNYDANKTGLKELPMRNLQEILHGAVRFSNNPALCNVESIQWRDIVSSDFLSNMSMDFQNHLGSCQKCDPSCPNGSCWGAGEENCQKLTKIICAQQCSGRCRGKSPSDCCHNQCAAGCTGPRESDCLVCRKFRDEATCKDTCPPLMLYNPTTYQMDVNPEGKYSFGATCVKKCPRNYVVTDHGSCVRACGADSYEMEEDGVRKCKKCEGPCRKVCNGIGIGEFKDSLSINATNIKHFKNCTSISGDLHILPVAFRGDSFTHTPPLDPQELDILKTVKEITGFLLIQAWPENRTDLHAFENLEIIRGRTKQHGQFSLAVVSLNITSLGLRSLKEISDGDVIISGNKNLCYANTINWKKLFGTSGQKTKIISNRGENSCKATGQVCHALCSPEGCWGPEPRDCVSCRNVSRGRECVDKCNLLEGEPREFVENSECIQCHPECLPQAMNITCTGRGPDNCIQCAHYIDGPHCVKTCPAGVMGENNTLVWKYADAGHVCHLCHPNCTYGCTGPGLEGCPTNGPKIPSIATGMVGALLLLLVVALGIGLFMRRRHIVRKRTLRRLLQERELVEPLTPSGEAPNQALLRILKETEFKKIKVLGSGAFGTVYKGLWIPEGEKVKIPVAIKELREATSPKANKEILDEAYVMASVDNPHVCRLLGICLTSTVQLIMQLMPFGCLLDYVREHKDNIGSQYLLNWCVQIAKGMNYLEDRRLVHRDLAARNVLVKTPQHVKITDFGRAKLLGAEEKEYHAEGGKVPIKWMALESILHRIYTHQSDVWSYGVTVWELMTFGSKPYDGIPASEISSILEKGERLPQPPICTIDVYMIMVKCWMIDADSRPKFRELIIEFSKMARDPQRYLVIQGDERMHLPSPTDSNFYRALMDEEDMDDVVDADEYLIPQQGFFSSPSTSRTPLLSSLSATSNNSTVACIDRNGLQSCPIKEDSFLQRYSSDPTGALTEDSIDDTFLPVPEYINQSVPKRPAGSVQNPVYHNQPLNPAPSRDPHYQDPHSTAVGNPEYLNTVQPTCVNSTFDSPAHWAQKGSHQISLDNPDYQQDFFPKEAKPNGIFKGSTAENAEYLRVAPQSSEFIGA

| Structure (SMILES) | IC50 (BaF3 [1]) | IC50 [2] | IC50 (BaF3 [3]) | clearance [4] | AUC(0-t) [5] | F [6] | half-life [7] | Vd [8] | IC50 (BaF3 [9]) |
| --- | --- | --- | --- | --- | --- | --- | --- | --- | --- |
| CN1CCN(c2ccc(-c3ccc4c(c3)C(=O)N(C(C(=O)Nc3nccs3)c3cccc(F)c3)C4)cc2)CC1 (centres undefined) | 1990 nM | 1.8 nM |  |  |  |  |  |  |  |
| CN1CCN(c2ccc(-c3ccc4ncn(C(C(=O)Nc5nccs5)c5ccccc5)c(=O)c4c3)cc2)CC1 (centres undefined) | 2320 nM | 0.9 nM | 21 nM |  |  |  |  |  |  |
| CN1CCN(c2ccc(-c3ccc4c(c3)C(=O)N(C(C(=O)Nc3nccs3)c3ccccc3)C4)cc2)CC1 (centres undefined) | 2560 nM | 0.9 nM | 43 nM |  |  |  |  |  |  |
| CN1CCN(c2ccc(-c3ccc4c(c3)C(=O)N(C(C(=O)Nc3nccs3)c3cccc(F)c3)CC4)cc2)CC1 (centres undefined) | 1600 nM | 6.8 nM | 126 nM |  |  |  |  |  |  |
| CN1CCC(c2ccc(-c3ccc4c(c3)C(=O)N(C(C(=O)Nc3nccs3)c3cc(F)ccc3O)C4)cc2)CC1 (centres undefined) | 50 nM | 0.1 nM | 6 nM | 15.7 mL/min/kg | 2400 ng·h/mL | 15% | 2.3 h | 2.5 L/kg |  |
| CN1CCC(c2ccc(-c3ccc4ncn(C(C(=O)Nc5nccs5)c5ccccc5)c(=O)c4c3)cc2)CC1 (centres undefined) | 780 nM |  |  |  |  |  |  |  | 50 nM |
| CN1CCN(c2ccc(-c3ccc4cnn(C(C(=O)Nc5nccs5)c5ccccc5)c(=O)c4c3)cc2)CC1 (centres undefined) | 2160 nM | 10.3 nM | 380 nM |  |  |  |  |  |  |
| CN1CCC(c2ccc(-c3ccc4c(=O)n(C(C(=O)Nc5nccs5)c5ccccc5)ncc4c3)cc2)CC1 (centres undefined) | 1240 nM | 9.7 nM |  |  |  |  |  |  | 990 nM |
| CN1CCC(c2ccc(-c3ccc4ccn(C(C(=O)Nc5nccs5)c5ccccc5)c(=O)c4c3)cc2)CC1 (centres undefined) | 1500 nM | 1.8 nM | 70 nM |  |  |  |  |  | 380 nM |
| CN1CCC(c2ccc(-c3ccc4c(c3)C(=O)N(C(C(=O)Nc3nccs3)c3cccc(F)c3)CC4)cc2)CC1 (centres undefined) | 1470 nM | 3.2 nM | 99 nM |  |  |  |  |  |  |
| CN1CCN(c2ccc(-c3ccc4c(=O)n(C(C(=O)Nc5nccs5)c5ccccc5)ncc4c3)cc2)CC1 (centres undefined) | 3460 nM |  | 1670 nM |  |  |  |  |  |  |
| CN1CCC(c2ccc(-c3cc4c(=O)n(C(C(=O)Nc5nccs5)c5ccccc5)cnc4cc3F)cc2)CC1 (centres undefined) | 3000 nM | 1.4 nM | 73 nM |  |  |  |  |  | 280 nM |
| CN1CCC(c2ccc(-c3ccc4c(=O)n(C(C(=O)Nc5nccs5)c5ccccc5)cnc4c3)cc2)CC1 (centres undefined) | 2430 nM | 5.8 nM | 225 nM |  |  |  |  |  | 900 nM |
